In the library only some 3.1% were active in any assay of this set; here they are far more common.
Ecoli rRNA inh: inhibitors of bacterial rRNA selective over humanized ribosomes. E. coli WT GFP vs humanized-ribosome RFP mutants, fluorescence, 24 h; stronger effect = lower value; DMSO median 0, no signal -100. GFP signal change (wild-type ribosome), % (concentration not given with the values). actives 1.6% (n = 350,000). AID 720706;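 active means significant combined selectivity score with lowered wild-type GFP, culture density cut under 30%, mutant RFP and density less affected; inactive means any of these conditions unmet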
Cneo AK release: Cryptococcus neoformans lysis via adenylate kinase release. lysis activity, % at 15 µM. AID 651654. actives 0.2% (n = 360,000). C. neoformans lysis, adenylate kinase release luminescence, 4 h; normalised: neutral wells 0, clomiphene wells 100;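 active means mean lysis activity across replicates of at least 80%, whatever share of replicates individually reach that level; inactive means mean lysis activity below 80%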
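Assay system: log-phase C. neoformans yeast / Quantity: yeast cell density of 5 × 10^6 cells/mL / Medium: fresh YPD growth medium / Compound: single dose / Timing: static 4 h at 37 °C with compound, 1 h detection / Measured by: adenylate kinase release luminescence / Read-out: lysis from increased AK signal / Benchmarks: Clomiphene as positive lysis control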
miR-122 sensor: miR-122 inhibition in Huh7 cells; Huh7 miR-122 Renilla luciferase sensor, 48 h; neutral wells = 0, positive control = 100; activation (reporter increase), % at 12.5 µM; actives 0.3% (n = 340,000); AID 602342;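 active means mean replicate activation score at least 90 and every replicate individually at or above 90; inconclusive means only one of the two criteria met; inactive means neither criterion met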;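 further: higher luciferase means less miR-122 activity so hits act as miR-122 inhibitors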
DENV2 CPE: DENV2-induced cell death inhibition; AID 651640; DENV2-infected cells, cytopathic effect rescue, plate reader; actives 1.7% (n = 350,000); CPE inhibition, % at 9.99 µM; in the data active means CPE inhibition above about 20%, passing the limit was not always enough; inconclusive means no clear call, values can overlap the other calls; tested in BHK-21 cells;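 further: 0% = median of neutral control wells and 100% = median of positive control wells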
E-selectin induc: E-selectin induction on HUVECs. P16581. HUVEC E-selectin immunofluorescence imaging; normalized: neutral wells 0, TNF-alpha wells 100. actives 0.37% (n = 260,000). activation, % at 7.58 µM;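 active means mean E-selectin-positive cell signal at least 10% of the positive control, reached in at least 60% of replicates, without over 20% cell loss; inconclusive means no rule given, readout overlaps actives, possibly toxicity-flagged; inactive means the rest, including those meeting only one limit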
Target sequence (P16581 whole entry, looked up): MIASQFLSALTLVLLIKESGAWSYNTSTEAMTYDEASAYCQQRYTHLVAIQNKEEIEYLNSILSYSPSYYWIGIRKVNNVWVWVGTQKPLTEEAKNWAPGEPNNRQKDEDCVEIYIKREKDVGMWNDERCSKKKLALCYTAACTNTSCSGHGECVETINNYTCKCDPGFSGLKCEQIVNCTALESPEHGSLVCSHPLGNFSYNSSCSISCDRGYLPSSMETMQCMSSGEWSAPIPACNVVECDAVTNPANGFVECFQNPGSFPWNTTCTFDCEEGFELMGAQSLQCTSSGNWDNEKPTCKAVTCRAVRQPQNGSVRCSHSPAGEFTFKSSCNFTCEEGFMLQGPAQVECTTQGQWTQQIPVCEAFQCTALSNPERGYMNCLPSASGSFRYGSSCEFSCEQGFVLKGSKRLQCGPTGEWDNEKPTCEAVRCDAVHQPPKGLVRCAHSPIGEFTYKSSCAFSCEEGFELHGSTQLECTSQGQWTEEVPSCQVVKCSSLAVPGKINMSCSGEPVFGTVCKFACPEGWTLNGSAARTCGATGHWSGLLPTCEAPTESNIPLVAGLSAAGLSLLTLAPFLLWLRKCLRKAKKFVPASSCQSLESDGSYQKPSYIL
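Assay system: HUVEC primary endothelial cells. Input: 3,000 HUVEC seeded per well. Doses: one compound dose added by pin transfer. Read-out basis: % PE-positive cells. Benchmarks: TNF-alpha high, DMSO low. Detection: immunofluorescence imaging. Buffer or medium: EGM-2, gelatin.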
* = called active by the depositor; ? = inconclusive; nt = no result given; [ ] = dose if it differs, or a comment.

SMILES	Ecoli rRNA inh	Cneo AK release	miR-122 sensor	DENV2 CPE	E-selectin induc
C[C@@H]1CCCCO[C@H](CN(C)Cc2ccncc2)[C@@H](C)CN([C@@H](C)CO)C(=O)c2cc(NC(=O)Nc3ccc4c(c3)OCO4)ccc2O1	-1.4	-4.9	8.1[16.7 µM]	27.8*	0.1
O=C(O)COc1ccc(/C=C/c2nc(-c3ccccc3O)n[nH]2)cc1	-16.6*	-2.9	nt	4.1	0.0
O=C(NNC(=O)c1cc(-c2ccccc2)nc2ccccc12)Nc1cccc(Cl)c1	nt	-5.1	78.2	nt	nt
COc1ccc(OC)c(-c2nnc3n2N=C(c2ccc(OC)c(OC)c2)CS3)c1	-18.9*	2.3	nt	31.3*	-0.1
CCCC(=O)N1CCC2(CC1)CN(Cc1nccs1)[C@@H](CO)c1[nH]c3cc(OC)ccc3c12	1.4	nt	nt	10.5	0.1
C[C@H]1CN([C@@H](C)CO)C(=O)c2cc(NC(=O)CCC(F)(F)F)ccc2O[C@@H]1CN(C)Cc1ccc(C(F)(F)F)cc1	-1.9	-4.0	-0.2[16.7 µM]	4.0	38.3*
CCOC(=O)C1(Cc2ccccc2C)CCCN(C(=O)c2ccnn2C)C1 (stereo not drawn)	-1.7	1.3	-1.6	-2.6	113.9*
C[C@@H]1CN([C@H](C)CO)C(=O)c2cc(C#CC3CC3)cnc2O[C@H]1CN(C)C	7.1	-3.3	-6.8[16.7 µM]	2.8	-0.1
CN1c2ccc(-c3ccc(F)cc3)cc2[C@@H]2[C@@H](CCN2C(=O)CC2CC2)[C@@H]1CO	-55.6	-5.1	1.2[16.7 µM]	10.1	1.5
C[C@@H]1CCCCO[C@@H](CN(C)C(=O)Nc2ccc(F)cc2)[C@H](C)CN([C@H](C)CO)C(=O)c2cc(NC(=O)C3CCCCC3)ccc2O1	1.8	-1.0	-10.5[16.7 µM]	32.3*	0.0
Cc1ccc(NC(=O)NNC(=O)Cn2nc(-c3ccccc3)c(-c3ccccc3)c(C#N)c2=O)cc1	nt	-0.6	103.6*	nt	nt
O=C(C[C@@H]1C=C[C@@H](NS(=O)(=O)c2ccccc2)[C@H](CO)O1)NCc1ccncn1	2.5	1.9	nt	-3.8	-0.5
Cc1ccc(S(=O)(=O)Nc2ccc3c(c2)CC(=O)N([C@@H](C)CO)C[C@@H](C)[C@H](CN(C)S(=O)(=O)c2ccc(Cl)cc2)O3)cc1	-2.0	-4.2	-2.6[16.7 µM]	48.6*	-0.5
FC(F)Sc1ccc(NC(=S)NC2CCCCC2)cc1	nt	1.9	120.8*	nt	nt
CN(C)CC#Cc1ccc([C@H]2[C@@H](CO)N3CCCCN(S(=O)(=O)c4ccccc4)C[C@@H]23)cc1	-2.0	-1.7	0.3[16.7 µM]	44.1*	0.3
Cc1ccc(C)c(NC(=O)CN(C)C(=O)c2ccc(-n3cncn3)c([N+](=O)[O-])c2)c1	14.1	nt	nt	2.2	2.3
COCC(=O)N1[C@H](C#N)[C@H](c2ccc(C#Cc3ccccc3F)cc2)[C@H]1CO	-11.3	83.0*	nt	?	0.2
O=C1N[C@H](c2ccccc2)COCc2cn(nn2)CC[C@H]1Cc1ccc(Cl)cc1	1.7	nt	nt	nt	nt
Cc1cc(OCC(=O)N(C)Cc2ccccc2)ccc1Cl	-29.9*	-0.3	nt	-4.1	0.0
CCC(=O)N1CCC2(CC1)CN(Cc1nccs1)[C@@H](CO)c1c2c2ccc(OC)cc2n1C	0.9	nt	nt	-6.5	-0.2
O=C(C[C@H]1CC[C@@H]2[C@H](COC[C@@H](O)CN2C(=O)c2cccnc2)O1)NCc1ccc(-c2ccccc2)cc1	-1.9	-1.0	-1.8[16.7 µM]	23.4*	0.2
C[C@@H]1CN([C@@H](C)CO)C(=O)c2cc(NS(=O)(=O)c3cn(C)cn3)ccc2O[C@@H](C)CCCCO[C@@H]1CN(C)Cc1ccc(C(F)(F)F)cc1	-1.2	96.2*	43.0[16.7 µM]	nt	0.7
Fc1ccc(-n2cc(CNCCc3cccnc3)c(-c3ccccc3Cl)n2)cc1	-39.5*	nt	nt	nt	-3.7
C[C@@H]1CN([C@@H](C)CO)S(=O)(=O)c2ccc(Br)cc2O[C@H]1CN(C)Cc1cccnc1	-10.1	11.8	nt	-5.0	-0.3
C[C@H](CO)N1C[C@H](C)[C@H](CN(C)C(=O)CN(C)C)Oc2ncc(C#Cc3ccccc3)cc2C1=O	3.8	1.0	-3.9[16.7 µM]	50.6*	1.5
SMILES	Ecoli rRNA inh	Cneo AK release	miR-122 sensor	DENV2 CPE	E-selectin induc
O=C(CN1CCCc2ccccc21)N/N=C/c1ccccc1	nt	nt	nt	0.5	-0.1
COc1ccc2c3c([nH]c2c1)[C@H](CO)N(C(=O)Nc1ccc(F)cc1)CC31CN(S(=O)(=O)c2ccccc2)C1	-2.3	nt	nt	1.0	0.1
O=C(CSc1nnc(SCC(=O)c2ccco2)s1)c1ccco1	nt	0.3	-3.3	nt	nt
C#CCOCCOCCOCCNc1nc(N2CCN(C(=O)Cn3cc(CCO)nn3)CC2)nc(N2CCN(C(=O)[C@H]([C@@H](C)O)n3cc(CCCCN)nn3)CC2)n1	3.3	-0.9	nt	21.0*	0.3
COC(=O)c1ccc2nc(C3CCCCC3)c(Cc3ccccc3OC)n2c1	-5.8	nt	nt	20.3*	0.1
COC(=O)C(NC(=O)c1ccccc1)(Nc1nc(C)cs1)C(F)(F)F (stereo not drawn)	-41.6*	-3.7	5.1	nt	nt
O=C1CCC(C(=O)OCC(=O)Nc2ccc(SC(F)F)cc2)=NN1	0.4	1.5	-1.2	29.1*	nt
COc1cccc(-c2ccc([C@@H]3[C@H](CO)N4CCCCN(CC5CCOCC5)C[C@@H]34)cc2)c1	nt	-0.3	6.2[16.7 µM]	-4.1	nt
Cc1ccc(S(=O)(=O)N[C@@H]2C=C[C@H](CC(=O)NC3CCCCC3)O[C@@H]2CO)cc1	-2.1	3.7	nt	0.1	-0.3
COc1ccc2c3c(n(C)c2c1)[C@H](CO)N(Cc1ccc(F)cc1)CC31CN(CC2CC2)C1	0.2	nt	nt	-1.0	0.8
O=C(CCCSc1ccccc1)Nc1nc(-c2ccccn2)cs1	nt	27.3	6.6	nt	nt
CC(N)c1csc(Nc2ccc(C(=O)NCCCO)cn2)n1 (stereo not drawn)	9.3	-1.8	-0.1	30.2*	-0.1
Nc1nc(SCc2ccc(Br)cc2)n[nH]1	1.4	-0.3	nt	14.8	-0.3
CC(C)CC#Cc1ccc2c(c1)O[C@H](CN(C)Cc1ccc(C(=O)O)cc1)[C@@H](C)CN([C@H](C)CO)S2(=O)=O	nt	-8.9	nt	10.1	nt
Brc1ccccc1C1Cc2nnccc2CN1 (stereo not drawn)	-36.3*	nt	nt	-9.3	-0.4
COc1ccccc1Nc1ncnc2c1c(C)c(C)n2CCCN(C)C	6.2	0.2	2.4	42.0*	0.2
C[C@@H]1CN([C@H](C)CO)C(=O)c2cc(NC(=O)Cc3cn(C)c4ccccc34)ccc2O[C@@H]1CN(C)S(=O)(=O)c1ccc(F)cc1	-2.0	-5.3	24.0[16.7 µM]	-0.1	1.4
COc1ccc2c3c(n(C)c2c1)[C@H](CO)N(C(=O)CN1CCOCC1)CC31CN(Cc2ccncc2)C1	2.4	nt	nt	36.6*	-0.2
Cc1ccc(S(=O)(=O)Nc2ccc3c(c2)C(=O)N([C@H](C)CO)C[C@H](C)[C@H](CN(C)C(=O)Nc2ccc(C(F)(F)F)cc2)OCCCC[C@H](C)O3)cc1	7.0	-0.6	8.6[16.7 µM]	53.0*	-0.1
CCOC(=O)C1=CN(Cc2ccco2)S(=O)(=O)NC1c1cccc(OC)c1 (stereo not drawn)	1.2	-0.4	1.1	14.0	nt
CCCNC(=O)Nc1ccc2c(c1)OC[C@H](C)N(C(=O)CC)C[C@H](C)[C@@H](OC)CN(C)C2=O	-1.4	nt	nt	31.4*	0.1
CCCNC(=O)N1C[C@@H](C)[C@H](OC)CN(C)C(=O)c2ccc(NC(C)=O)cc2OC[C@H]1C	0.0	nt	nt	-1.0	0.1
CCNC(=O)C[C@@H]1CC[C@H]2[C@@H](COc3ccc(NC(=O)Nc4cccc(OC)c4)cc3C(=O)N2C)O1	-2.9	-2.8	-10.0[16.7 µM]	0.5	0.1

Bioassay records (PubChem BioAssay)
